ChEMBL document CHEMBL2062453, “Lead optimization through VLAK protocol: new annelated pyrrolo-pyrimidine derivatives as antitumor agents” (2012)

Key:
Assay type in all cases: functional
[1] = system: NCI-H522; test: Cytotoxicity against human NCI-H522 cells assessed as cell growth at 10 uM after 48 hrs by SRB assay relative to control; conditions: NCI-H522, 48 h, read-out: Activity
[2] = system: OVCAR-5; test: Cytotoxicity against human OVCAR5 cells assessed as cell growth at 10 uM after 48 hrs by SRB assay relative to control; conditions: OVCAR-5, 48 h, read-out: Activity
[3] = system: UO-31; test: Cytotoxicity against human UO31 cells assessed as cell growth at 10 uM after 48 hrs by SRB assay relative to control; conditions: UO-31, 48 h, read-out: Activity
How it was run: (§1)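 NCI single-dose primary screen across about 60 human tumour lines. Each line was inoculated and preincubated on microtiter plates, then exposed to one concentration of agent for 48 h. Growth is reported as percent growth (G%) of treated cells versus untreated control cells.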

[4] = system: DU-145; test: Cytotoxicity against human DU145 cells assessed as cell growth at 10 uM after 48 hrs by SRB assay relative to control; conditions: DU-145, 48 h, read-out: Activity
How it was run: (§2)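 NCI primary screen of about 60 human tumour lines. Cells inoculated and preincubated, then a single test concentration added and cultures incubated 48 h. Result given as percent growth (G%) of treated versus untreated control cells.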

[5] = system: SK-OV-3; test: Cytotoxicity against human SKOV3 cells assessed as cell growth at 10 uM after 48 hrs by SRB assay relative to control; conditions: SK-OV-3, 48 h, read-out: Activity
[6] = system: EKVX; test: Cytotoxicity against human EKVX cells assessed as cell growth at 10 uM after 48 hrs by SRB assay relative to control; conditions: read-out: Activity; how it was run: as §2
[7] = system: SF-268; test: Cytotoxicity against human SF268 cells assessed as cell growth at 10 uM after 48 hrs by SRB assay relative to control; conditions: SF-268, 48 h, read-out: Activity
[8] = system: CCRF-CEM; test: Cytotoxicity against human CCRF-CEM cells assessed as cell growth at 10 uM after 48 hrs by SRB assay relative to control; conditions: read-out: Activity; how it was run: as §2
[9] = system: HL-60(TB); test: Cytotoxicity against human HL-60(TB) cells assessed as cell growth at 10 uM after 48 hrs by SRB assay relative to control; conditions: HL-60, 48 h, read-out: Activity
[10] = system: IGROV-1; test: Cytotoxicity against human IGROV1 cells assessed as cell growth at 10 uM after 48 hrs by SRB assay relative to control; conditions: IGROV-1, 48 h, read-out: Activity; how it was run: as §2
[11] = system: RPMI-8226; test: Cytotoxicity against human RPMI8226 cells assessed as cell growth at 10 uM after 48 hrs by SRB assay relative to control; conditions: RPMI-8226, 48 h, read-out: Activity
[12] = system: A549; test: Cytotoxicity against human A549 cells assessed as cell growth at 10 uM after 48 hrs by SRB assay relative to control; conditions: A549, 48 h, read-out: Activity; how it was run: as §2
[13] = system: UACC-257; test: Cytotoxicity against human UACC257 cells assessed as cell growth at 10 uM after 48 hrs by SRB assay relative to control; conditions: UACC-257, 48 h, read-out: Activity; how it was run: as §1
[14] = system: Hs-578T; test: Cytotoxicity against human Hs578T cells assessed as cell growth at 10 uM after 48 hrs by SRB assay relative to control; conditions: read-out: Activity; how it was run: as §2
[15] = system: SF-539; test: Cytotoxicity against human SF539 cells assessed as cell growth at 10 uM after 48 hrs by SRB assay relative to control; conditions: SF-539, 48 h, read-out: Activity
[16] = system: ACHN; test: Cytotoxicity against human ACHN cells assessed as cell growth at 10 uM after 48 hrs by SRB assay relative to control; conditions: read-out: Activity; how it was run: as §2
[17] = system: RXF 393; test: Cytotoxicity against human RXF393 cells assessed as cell growth at 10 uM after 48 hrs by SRB assay relative to control; conditions: RXF 393, 48 h, read-out: Activity
[18] = system: OVCAR-4; test: Cytotoxicity against human OVCAR4 cells assessed as cell growth at 10 uM after 48 hrs by SRB assay relative to control; conditions: OVCAR-4, 48 h, read-out: Activity
[19] = system: HOP-92; test: Cytotoxicity against human HOP92 cells assessed as cell growth at 10 uM after 48 hrs by SRB assay relative to control; conditions: HOP-92, 48 h, read-out: Activity; how it was run: as §2
[20] = system: HT-29; test: Cytotoxicity against human HT-29 cells assessed as cell growth at 10 uM after 48 hrs by SRB assay relative to control; conditions: HT-29, 48 h, read-out: Activity; how it was run: as §2
[21] = system: NCI-H460; test: Cytotoxicity against human NCI-H460 cells assessed as cell growth at 10 uM after 48 hrs by SRB assay relative to control; conditions: NCI-H460, 48 h, read-out: Activity
[22] = system: LOX IMVI; test: Cytotoxicity against human LOXIMVI cells assessed as cell growth at 10 uM after 48 hrs by SRB assay relative to control; conditions: read-out: Activity; how it was run: as §2
[23] = system: NCI/ADR-RES; test: Cytotoxicity against human NCI/ADR-RES cells assessed as cell growth at 10 uM after 48 hrs by SRB assay relative to control; conditions: read-out: Activity
[24] = system: U-251; test: Cytotoxicity against human U251 cells assessed as cell growth at 10 uM after 48 hrs by SRB assay relative to control; conditions: U-251, 48 h, read-out: Activity; how it was run: as §1
[25] = system: MOLT-4; test: Cytotoxicity against human MOLT4 cells assessed as cell growth at 10 uM after 48 hrs by SRB assay relative to control; conditions: MOLT-4, 48 h, read-out: Activity
[26] = system: SK-MEL-5; test: Cytotoxicity against human SK-MEL-5 cells assessed as cell growth at 10 uM after 48 hrs by SRB assay relative to control; conditions: SK-MEL-5, 48 h, read-out: Activity
[27] = system: NCI-H322M; test: Cytotoxicity against human NCI-H322M cells assessed as cell growth at 10 uM after 48 hrs by SRB assay relative to control; conditions: read-out: Activity
[28] = system: SNB-19; test: Cytotoxicity against human SNB19 cells assessed as cell growth at 10 uM after 48 hrs by SRB assay relative to control; conditions: SNB-19, 48 h, read-out: Activity
[29] = system: UACC-62; test: Cytotoxicity against human UACC62 cells assessed as cell growth at 10 uM after 48 hrs by SRB assay relative to control; conditions: UACC-62, 48 h, read-out: Activity; how it was run: as §1
[30] = system: SF-295; test: Cytotoxicity against human SF295 cells assessed as cell growth at 10 uM after 48 hrs by SRB assay relative to control; conditions: SF-295, 48 h, read-out: Activity
[31] = system: T47D; test: Cytotoxicity against human T47D cells assessed as cell growth at 10 uM after 48 hrs by SRB assay relative to control; conditions: read-out: Activity; how it was run: as §1
[32] = system: SR; test: Cytotoxicity against human SR cells assessed as cell growth at 10 uM after 48 hrs by SRB assay relative to control; conditions: read-out: Activity; how it was run: as §1
[33] = system: M14; test: Cytotoxicity against human M14 cells assessed as cell growth at 10 uM after 48 hrs by SRB assay relative to control; conditions: M14, 48 h, read-out: Activity; how it was run: as §2
[34] = system: SK-MEL-28; test: Cytotoxicity against human SK-MEL-28 cells assessed as cell growth at 10 uM after 48 hrs by SRB assay relative to control; conditions: SK-MEL-28, 48 h, read-out: Activity

| Compound | growth at 10 µM [1] | growth at 10 µM [2] | growth at 10 µM [3] | growth at 10 µM [4] | growth at 10 µM [5] | growth at 10 µM [6] | growth at 10 µM [7] | growth at 10 µM [8] | growth at 10 µM [9] | growth at 10 µM [10] | growth at 10 µM [11] | growth at 10 µM [12] | growth at 10 µM [13] | growth at 10 µM [14] | growth at 10 µM [15] | growth at 10 µM [16] | growth at 10 µM [17] | growth at 10 µM [18] | growth at 10 µM [19] | growth at 10 µM [20] | also measured |
| --- | --- | --- | --- | --- | --- | --- | --- | --- | --- | --- | --- | --- | --- | --- | --- | --- | --- | --- | --- | --- | --- |
| CCOC(=O)CCCn1c2c(c(C)c1-c1ccccc1)C1=NC(=O)CN1C(SC)=N2 | 92% | 111% | 85% | 109% | 123% | 97% | 105% | 71% | 90% | 105% | 81% | 108% | 113% | 112% | 84% | 112% | 108% | 94% | 80% | 103% | growth at 10 µM [21]: 94%; growth at 10 µM [22]: 93%; growth at 10 µM [23]: 95%; growth at 10 µM [24]: 102%; growth at 10 µM [25]: 77%; growth at 10 µM [26]: 78%; growth at 10 µM [27]: 108%; growth at 10 µM [28]: 106%; growth at 10 µM [29]: 95%; growth at 10 µM [30]: 98%; growth at 10 µM [31]: 88%; growth at 10 µM [32]: 94%; growth at 10 µM [33]: 107%; growth at 10 µM [34]: 100% |
| COC(=O)C(Cc1cnc[nH]1)NC(=O)CCCn1c(C)c(C)c2c1N=C(SC)N1CC(=O)N=C21 (stereo not drawn) | 90% | 106% | 96% | 113% | 125% | 95% | 106% | 105% | 92% | 95% | 100% | 98% | 107% | 107% | 91% | 113% | 112% | 90% | 92% | 96% | growth at 10 µM [21]: 99%; growth at 10 µM [22]: 92%; growth at 10 µM [23]: 110%; growth at 10 µM [24]: 96%; growth at 10 µM [25]: 98%; growth at 10 µM [26]: 98%; growth at 10 µM [27]: 105%; growth at 10 µM [28]: 94%; growth at 10 µM [29]: 109%; growth at 10 µM [30]: 112%; growth at 10 µM [31]: 104%; growth at 10 µM [32]: 118%; growth at 10 µM [33]: 106%; growth at 10 µM [34]: 113% |
